# Results as given in ChEMBL document CHEMBL1781965, “Onoceranoid-type triterpenoids from Lansium domesticum” (2011).
# Experiments:
# Assay type in all cases: functional
# Serratia marcescens = assay: Antibacterial activity against Serratia marcescens ATCC 25419 after 18 hrs by microdilution assay; details: ATCC 25419, 18 h
# Summary of the method: (§1)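 Broth microdilution in Mueller Hinton broth, inoculum 5 × 10^5–10^6 cfu/mL final, compounds dissolved in DMSO (at most 1% in the solution), 37 °C for 18 h aerobically. Blank controls received DMSO alone; magnolol served as positive control.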
# Shigella flexneri = assay: Antibacterial activity against Shigella flexneri ATCC 12022 after 18 hrs by microdilution assay; details: ATCC 12022, 18 h; summary of the method: as §1
# Escherichia coli = assay: Antibacterial activity against Escherichia coli ATCC 25922 after 18 hrs by microdilution assay; details: ATCC 25922, 18 h; summary of the method: as §1
# Pseudomonas aeruginosa = assay: Antibacterial activity against Pseudomonas aeruginosa ATCC 14502 after 18 hrs by microdilution assay; details: ATCC 14502, 18 h; summary of the method: as §1
# Bacillus cereus = assay: Antibacterial activity against Bacillus cereus clinical isolate after 18 hrs by microdilution assay; summary of the method: as §1
# Bacillus subtilis = assay: Antibacterial activity against Bacillus subtilis ATCC 6633 after 18 hrs by microdilution assay; details: ATCC 6633, 18 h; summary of the method: as §1
# [1] = system: Staphylococcus epidermidis; assay: Antibacterial activity against Staphylococcus epidermidis ATCC 12228 after 18 hrs by microdilution assay; details: ATCC 12228, 18 h; summary of the method: as §1
# Alcaligenes faecalis = assay: Antibacterial activity against Alcaligenes faecalis ATCC 8750 after 18 hrs by microdilution assay; details: ATCC 8750, 18 h; summary of the method: as §1
# Micrococcus luteus = assay: Antibacterial activity against Micrococcus luteus ATCC 9341 after 18 hrs by microdilution assay; details: ATCC 9341, 18 h; summary of the method: as §1
# Staphylococcus aureus [2] = assay: Antibacterial activity against Micrococcus pyogenes clinical isolate after 18 hrs by microdilution assay; summary of the method: as §1
# Staphylococcus aureus [3] = assay: Antibacterial activity against Staphylococcus aureus ATCC 25923 after 18 hrs by microdilution assay; details: ATCC 25923, 18 h; summary of the method: as §1
MIC (Serratia marcescens) [µg/mL],MIC (Shigella flexneri) [µg/mL],MIC (Escherichia coli) [µg/mL],MIC (Pseudomonas aeruginosa) [µg/mL],MIC (Bacillus cereus) [µg/mL],MIC (Bacillus subtilis) [µg/mL],MIC [1] [µg/mL],MIC (Alcaligenes faecalis) [µg/mL],MIC (Micrococcus luteus) [µg/mL],MIC (Staphylococcus aureus [2]) [µg/mL],MIC (Staphylococcus aureus [3]) [µg/mL],SMILES
> 50,> 50,> 50,> 50,3.12,3.12,12.5,> 50,3.12,3.12,6.25,C=C1CC[C@H]2C(C)(C)[C@@H](O)CC[C@]2(C)[C@H]1CC[C@H]1C(C)=CC[C@@H](C(C)(C)O)[C@]1(C)CCC(=O)OC [LAMESTICUMIN B]
> 50,> 50,> 50,> 50,3.12,3.12,12.5,> 50,6.25,3.12,6.25,C=C1CC[C@H]2C(C)(C)[C@@H](O)CC[C@]2(C)[C@H]1CCC1=C(C)C(=O)C[C@H]2C(C)(C)C(=O)CC[C@]12C [LAMESTICUMIN C]
> 50,> 50,> 50,> 50,3.12,6.25,> 50,> 50,> 50,> 50,> 50,C=C1CC[C@H]2C(C)(C)C(=O)CC[C@]2(C)[C@H]1CCC1=C(C)[C@H](O)C[C@H]2C(C)(C)C(=O)CC[C@]12C [LAMESTICUMIN D]
> 50,> 50,> 50,> 50,3.12,12.5,> 50,> 50,> 50,6.25,> 50,C=C1CC[C@H]2C(C)(C)C(=O)CC[C@]2(C)[C@H]1CCC1=C(C)[C@H](O)C[C@@H](C(=C)C)[C@]1(C)CCC(=O)OC [LAMESTICUMIN E]

# Continued, compound first:
SMILES,MIC (Serratia marcescens) [µg/mL],MIC (Shigella flexneri) [µg/mL],MIC (Escherichia coli) [µg/mL],MIC (Pseudomonas aeruginosa) [µg/mL],MIC (Bacillus cereus) [µg/mL],MIC (Bacillus subtilis) [µg/mL],MIC [1] [µg/mL],MIC (Alcaligenes faecalis) [µg/mL],MIC (Micrococcus luteus) [µg/mL],MIC (Staphylococcus aureus [2]) [µg/mL],MIC (Staphylococcus aureus [3]) [µg/mL]
C=C(C)[C@@H]1CC=C(C)[C@H](CC[C@H]2C(=C)CC[C@@H](C(C)(C)O)[C@]2(C)CCC(=O)OCC)[C@@]1(C)CCC(=O)O,> 50,> 50,> 50,> 50,3.12,12.5,12.5,> 50,> 50,50,> 50
C=C(C)[C@@H]1CCC(=C)[C@H](CC[C@H]2C(C)=CC[C@@H](C(=C)C)[C@]2(C)CCC(=O)O)[C@@]1(C)CCC(=O)OCC,> 50,> 50,> 50,> 50,3.12,12.5,12.5,> 50,> 50,12.5,50
C=C(C)[C@@H]1CC=C(C)[C@H](CC[C@H]2C(=C)CC[C@H]3C(C)(C)[C@@H](O)CC[C@]23C)[C@@]1(C)CCC(=O)OCC [ETHYL LANSIOLATE],> 50,> 50,> 50,> 50,3.12,3.12,12.5,> 50,6.25,3.12,6.25
C=C(C)[C@@H]1CC=C(C)[C@H](CC[C@H]2C(=C)CC[C@@H](C(C)(C)O)[C@]2(C)CCC(=O)OC)[C@@]1(C)CCC(=O)O [LAMESTICUMIN A],> 50,> 50,> 50,> 50,3.12,3.12,12.5,> 50,6.25,3.12,6.25
CC1=CC[C@H]2C(C)(C)C(=O)CC[C@]2(C)[C@H]1CC/C=C(\C)CC/C=C(\C)CC[C@@H](O)C(C)(C)O [LAMESTICUMIN F],> 50,> 50,> 50,> 50,3.12,12.5,> 50,> 50,> 50,> 50,> 50
C=CCc1ccc(O)c(-c2cc(CC=C)ccc2O)c1 [MAGNOLOL],> 50,> 50,> 50,> 50,12.5,12.5,12.5,> 50,12.5,25,25
